Broadly, the IC50 is the concentration needed to halve the response being measured. What is called inhibition is the percentage by which the read-out fell short of the control. Higher therefore signals a response far below the control.

Consider 16 compounds from ChEMBL document CHEMBL1157084, “Exploring the structural requirements for inhibition of the ubiquitin E3 ligase breast cancer associated protein 2 (BCA2) as a treatment for breast cancer” (J Med Chem, 2010).

Calls of active or inactive are those of the source. The rule behind the calls is not given here.

Assay [1] concerns T47D. Briefly: Antiproliferative activity against human T47D cells expressing BCA2 and estrogen receptor after 72 hrs by MTT assay. The format is functional, cell-based. In a few lines:
(§1)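 Each compound run in triplicate; actives repeated in three independent experiments, IC50 read from growth curves as mean ± SD. Cells in RPMI 1640 + 10% heat-inactivated FBS (MDA-MB-231/ER also with 1 mg/mL G418; MCF10A in MEGM), 37 °C, 5% CO2, exponential phase.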
In general terms: Formazan colour is commonly taken as a measure of viable cells.

A short description of assay [2]: Antiproliferative activity against human MCF10A cells after 72 hrs by MTT assay. The format is cell-based. Particulars: MCF-10A. In a few lines: as §1
For assay [3], the species on record is Homo sapiens. Briefly: Inhibition of wild type human recombinant His-BCA2 autoubiquitination expressed in Escherichia coli at 50 uM after 30 mins by Western blotting in presence of human recombinant E2 UbcH5b. In a few lines:
(§2)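 10 ng E. coli-expressed His-BCA2 preincubated 30 min at room temperature with compound (final 5 or 50 μM, DMSO stocks). Then added ATP, 1 μg ubiquitin, 20 ng rabbit E1 and 20 ng UbcH5b in Tris HCl pH 8.0 with DTT and MgCl2. Reaction 1 h at 30 °C, then SDS-PAGE on 4–20% gel and immunoblot with anti-ubiquitin antibody.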

Assay [4] relates to MCF7. The assay is described as follows: Reduction of BCA2 protein expression in human MCF7 cells at IC100 after 16 hrs by Western blotting in presence of MG132. The class given is functional, cell-based. For orientation: Immunoblotting shows a protein as a band on a membrane.
The test system of assay [5] is MCF7. Briefly: Reduction of BCA2 protein expression in human MCF7 cells at IC100 after 16 hrs by Western blotting in presence of cyclohexamide. The class given is functional, cell-based.
The target of assay [6] is T1, Aldehyde dehydrogenase 1A1 (Homo sapiens) (UniProt P00352).
T1 sequence (whole entry): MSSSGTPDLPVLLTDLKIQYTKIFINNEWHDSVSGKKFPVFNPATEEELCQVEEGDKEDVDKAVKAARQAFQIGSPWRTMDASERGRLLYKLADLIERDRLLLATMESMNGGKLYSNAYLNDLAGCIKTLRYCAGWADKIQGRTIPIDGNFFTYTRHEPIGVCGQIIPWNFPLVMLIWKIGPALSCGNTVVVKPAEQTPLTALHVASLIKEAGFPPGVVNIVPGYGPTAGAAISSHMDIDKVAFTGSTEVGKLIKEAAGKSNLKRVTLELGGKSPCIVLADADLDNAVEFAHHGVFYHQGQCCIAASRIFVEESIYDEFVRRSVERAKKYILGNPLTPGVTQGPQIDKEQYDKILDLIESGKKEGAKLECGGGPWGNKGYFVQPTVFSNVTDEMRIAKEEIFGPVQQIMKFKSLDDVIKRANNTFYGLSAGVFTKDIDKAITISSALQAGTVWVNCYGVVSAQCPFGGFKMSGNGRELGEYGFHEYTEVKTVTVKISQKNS
The assay is described as follows: Inhibition of ALDH1 in human K562 cells at 15 uM after 45 mins by flow cytometry based method relative to bodipy-aminoacetaldehyde. The format is cell-based. For orientation: Flow cytometry measures light scatter and fluorescence of single cells or particles in a stream.

In assay [7] the test system is K562. Briefly: Percentage of ALDH+ cells in human K562 cells at 15 uM after 45 mins by flow cytometry based method. To be noted: K562, 0.75 h.
Assay [8] is filed under the species Homo sapiens. Briefly: Inhibition of wild type human recombinant His-BCA2 autoubiquitination expressed in Escherichia coli at 5 uM after 30 mins by Western blotting in presence of human recombinant E2 UbcH5b. In a few lines:
as §2

The subject of assay [9] is MDA-MB-231. Briefly: Antiproliferative activity against BCA2 and ER deficient human MDA-MB-231 cells after 72 hrs by MTT assay. The class given is functional, cell-based. To be noted: MDA-MB-231, 72 h. The gist of the method:
as §1

Assay [10] concerns MCF7. Briefly: Antiproliferative activity against human MCF7 cells expressing BCA2 and estrogen receptor at IC50 concentration after 5 days by MTT assay in presence of 75 uM to 600 nM zinc chloride. The format is functional, cell-based. In a few lines: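 MCF-7 cells (BCA2+, ER+) grown in RPMI 1640 with 10% heat-inactivated FBS, 37 °C, 5% CO2, used in exponential growth. Drug given with zinc chloride across 600 nM–75 μM for 5 days, then MTT read-out. Vehicle-treated cells without ZnCl2 or drug set as 100% growth.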

Assay [11] relates to MCF7. The assay is described as follows: Reduction of BCA2 protein expression in human MCF7 cells at IC100 after 16 hrs by Western blotting in presence of cyclohexamide and MG132. The format is functional, cell-based.
Assay [12] has as its system MDA-MB-231. Briefly: Antiproliferative activity against human MDA-MB-231 cells expressing BCA2 and ERalpha after 72 hrs by MTT assay. The format is functional, cell-based. To be noted: MDA-MB-231, 72 h. The gist of the method: as §1
Assay [13] relates to MCF7. Briefly: Reduction of BCA2 protein expression in human MCF7 cells at IC100 after 16 hrs by Western blotting. The format is functional, cell-based.
Assay [14] addresses E3 ubiquitin-protein ligase Mdm2 (Homo sapiens) (UniProt Q00987). Briefly: Inhibition of recombinant RING-E3 ligase Mdm2 autoubiquitination at 5 to 50 uM after 30 mins by Western blotting in presence of human recombinant E2 UbcH5b.
Assay [15] concerns MCF7. Briefly: Antiproliferative activity against human MCF7 cells expressing BCA2 and estrogen receptor after 72 hrs by MTT assay. The format is functional, cell-based. To be noted: MCF7, 72 h. The gist of the method: as §1

Chain of E3 ubiquitin-protein ligase Mdm2 (Homo sapiens) (Q00987 whole entry, looked up): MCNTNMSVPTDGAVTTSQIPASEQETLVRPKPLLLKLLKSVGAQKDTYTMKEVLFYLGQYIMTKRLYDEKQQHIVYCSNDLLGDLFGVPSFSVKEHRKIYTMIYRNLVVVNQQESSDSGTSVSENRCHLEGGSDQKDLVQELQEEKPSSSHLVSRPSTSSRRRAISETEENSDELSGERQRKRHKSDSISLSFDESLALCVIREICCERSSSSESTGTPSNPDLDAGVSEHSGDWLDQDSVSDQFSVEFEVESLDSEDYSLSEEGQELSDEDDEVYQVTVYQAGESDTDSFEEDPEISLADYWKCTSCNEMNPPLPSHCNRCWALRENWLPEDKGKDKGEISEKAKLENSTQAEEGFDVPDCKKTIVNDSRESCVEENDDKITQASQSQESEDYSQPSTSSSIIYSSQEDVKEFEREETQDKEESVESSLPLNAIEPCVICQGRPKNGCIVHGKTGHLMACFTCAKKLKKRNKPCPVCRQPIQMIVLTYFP

With `S=C(SSC(=S)N1CCCCC1)N1CCCCC1` [BIS(PIPERIDINYLTHIOCARBONYL)DISULFIDE], the IC50 in assay [1] was 0.27 µM; in [2], above 10 µM; in assay [9] it was above 10 µM; in [12] it was 0.59 µM; in [15], 0.03 µM. The result in assay [3], in assay [4], in assay [5], in assay [11] and in assay [13] was Active. This compound also had an inhibition in assay [6] of 79.5%. This compound also showed an ALDH+ cells (%) at 15 µM in assay [7] of 8.3%. For the same compound, the outcome in assay [8], in assay [10] and in assay [14] was inactive.

On to `S=C(SSC1CCCCC1)N1CCCC1`, for which the IC50 in assay [1] was 1.35 µM; in assay [2], above 10 µM; in assay [9], 4.7 µM; in assay [12], 0.25 µM; in assay [15] it was 1.4 µM.

For `CCCCSSC(=S)N1CCCCC1`, the IC50 in [1] was 0.35 µM; in [2], above 10 µM; in assay [9] it was 8 µM; in [12] it was 0.39 µM; in [15], 0.65 µM.

As for `CCN(CC)C(=S)SSC(=S)N(CC)CC`, the IC50 in [1] was 0.17 µM; in [2], 10 µM; in assay [9], above 10 µM; in [12], 0.32 µM; in [15], 0.1 µM. In addition, the result in assay [3] was Active. This compound also yielded an inhibition in assay [6] of 57.3%. This compound gave an ALDH+ cells (%) at 15 µM in [7] of 17.3%. Also, the outcome in [8], in assay [10] and in [14] was inactive.

In the case of `S=C(SSC(=S)N1CCCC1)N1CCCC1` [BIS(PYRROLIDINYLTHIOCARBONYL)DISULFIDE], the IC50 in assay [1] is 0.28 µM; in assay [2] it was above 10 µM; in assay [9], above 10 µM; in assay [12] it was 0.25 µM; in [15], 0.38 µM. Besides, in assay [3], the outcome was Active. The inhibition in assay [6] came out at 3.4%. The same compound had an ALDH+ cells (%) at 15 µM in assay [7] of 39%. Moreover, the result in [8] and in assay [14] was inactive.

Regarding `CCN(CC)C(=S)SSC(C)C` [ISOPROPYL DIETHYLCARBAMO(DITHIOPEROXO)THIOATE], the IC50 in assay [1] was 0.23 µM; in assay [2] it was above 10 µM; in assay [9], 0.96 µM; in [12], 0.25 µM; in assay [15], 0.39 µM.

`CCCCCCSSC(=S)N(CC)CC` [DIETHYLCARBAMO(DITHIOPEROXO)THIOATE]: the concentration for half-maximal inhibition (IC50) was 0.23 µM in assay [1]; above 10 µM in assay [2]; above 10 µM in assay [9]; 0.35 µM in [12]; 0.43 µM in assay [15]. The result in assay [3], in [4], in assay [5], in assay [11] and in [13] was Active. This compound also gave an inhibition in assay [6] of 9.8%. The compound also gave an ALDH+ cells (%) at 15 µM in assay [7] of 36.5%. For the same compound, the outcome in [8], in assay [10] and in assay [14] was inactive.

Consider `CCCCSSC(=S)N(CC)CC` [BUTYL DIETHYLCARBAMO(DITHIOPEROXO)THIOATE], for which the IC50 in assay [1] was 0.15 µM; in assay [2] it was above 10 µM; in [9] it was 7.4 µM; in [12] it was 0.3 µM; in [15], 0.4 µM.

For the compound `S=C(SSC1CCCCC1)N1CCCCC1`, the IC50 in assay [1] is 0.25 µM; in assay [2], above 10 µM; in assay [9], 6.7 µM; in assay [12], 2.3 µM; in assay [15] it was 0.6 µM.

For the compound `CCN(CC)C(=S)SSc1ccc(C(=O)O)cc1`, the IC50 in assay [1] was 0.15 µM; in assay [2] it was above 10 µM; in assay [9] it was 6.3 µM; in assay [12] it was 0.55 µM; in assay [15], 0.5 µM.

Compound `Cc1cc(C)n2c1C=C1C=CC(CCC(=O)NCC=O)=[N+]1[B-]2(F)F` gave an inhibition in assay [6] of 0%. In assay [7], this compound had an ALDH+ cells (%) at 15 µM of 40.4%.

In the case of `CCC(C)SSC(=S)N(CC)CC` (stereo unspecified), the IC50 in assay [1] was 0.2 µM; in assay [2], above 10 µM; in assay [9], 6 µM; in [12] it was 2.1 µM; in assay [15] it was 0.45 µM.

For `CCN(CC)C(=S)SSCCO`, the IC50 was 0.3 µM in assay [1], above 10 µM in assay [2], 2.75 µM in assay [12] and 0.5 µM in assay [15]. Also, in assay [3], the result was Active. This compound registered an inhibition in assay [6] of 8.6%. Moreover, the outcome in [8] and in assay [14] was inactive.

Turning to `C1CN(SSN2CCOCC2)CCO1` [DITHIODIMORPHOLINE], the IC50 in [1], in [2], in [9], in assay [12] and in assay [15] was above 10 µM throughout.

For `CN1CCN(C(=S)SSC(=S)N2CCN(C)CC2)CC1`, the IC50 in assay [1] is 0.33 µM; in assay [2] it was above 10 µM; in [9], 3 µM; in assay [12], 0.29 µM; in assay [15] it was 0.35 µM.

On to `CCN(CC)C(=S)SSC1CCCCC1` [CYCLOHEXYL DIETHYLCARBAMO(DITHIOPEROXO)THIOATE], for which the IC50 in [1] is 0.18 µM; in assay [2], above 10 µM; in assay [9], 0.96 µM; in [12] it was 0.28 µM; in assay [15], 0.3 µM.
